We go through 11 compounds from ChEMBL document CHEMBL5120935, “Synthesis, Anti-Plasmodial Activities, and Mechanistic Insights of 4-Aminoquinoline-Triazolopyrimidine Hybrids” (ACS Med Chem Lett, 2022).

Each structure is given as a SMILES string.

The subject of data set [1] is Plasmodium falciparum. Kind of data set: Antiplasmodial activity against CQ-susceptible Plasmodium falciparum 3D7 infected in A+ human blood assessed as reduction in parasite growth measured after 72 hrs by HRP2 ELISA. In kind it is functional, organism-based. The settings on record: 3D7, Blood. The essentials: (§1)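 IC50s against P. falciparum chloroquine-susceptible 3D7 and chloroquine-resistant W2 strains, each tested separately. Values are the mean and standard deviation of 6 to 9 independent experiments.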

The subject of data set [2] is Plasmodium falciparum. Kind of data set: Antiplasmodial activity against CQ-resistance Plasmodium falciparum W2 infected in A+ human blood assessed as reduction in parasite growth measured after 72 hrs by HRP2 ELISA. The format is functional, organism-based. The essentials: as §1
The nature of data set [3]: Cytotoxicity against African green monkey Vero cells. In kind it is toxicity, cell-based. The settings on record: African green monkey (Chlorocebus sabaeus).
Data set [4] can be described thus: Selectivity index, ratio of IC50 for cytotoxicity against African green monkey Vero cells to IC50 for antiplasmodial activity against CQ-susceptible Plasmodium falciparum 3D7 infected in A+ human blood assessed as reduction in parasite growth measured after 72 hrs by HRP2 ELISA. The settings on record: read-out: Selectivity Index. In kind it is toxicity, cell-based. The essentials:
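Selectivity index calculated as the IC50 for cytotoxicity on Vero cells divided by the antiplasmodial IC50 against the 3D7 strain.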

Data set [5] can be described thus: Selectivity index, ratio of IC50 for cytotoxicity against African green monkey Vero cells to IC50 for antiplasmodial activity against CQ-resistance Plasmodium falciparum W2 infected in A+ human blood assessed as reduction in parasite growth measured after 72 hrs by HRP2 ELISA. The settings on record: read-out: Selectivity Index. The format is toxicity, cell-based. The procedure, abridged: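 Selectivity index calculated as the IC50 for cytotoxicity on Vero cells divided by the antiplasmodial IC50 against the W2 strain.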

Data set [6] can be described thus: Resistance index, ratio of IC50 for antiplasmodial activity against CQ-resistance Plasmodium falciparum W2 infected in A+ human blood to IC50 for antiplasmodial activity against CQ-susceptible Plasmodium falciparum 3D7 infected in A+ human blood. The format is functional. The essentials: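 Resistance index calculated as IC50 against W2 divided by IC50 against 3D7, using the in vitro antiplasmodial IC50s measured for each strain.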

Turning to `Cc1cc(NCCCNc2ccnc3cc(Cl)ccc23)n2ncnc2n1`, the half-inhibitory concentration (IC50) in the data set on Plasmodium falciparum [1] turned out to be 0.62 µM; in the data set on Plasmodium falciparum [2], 0.49 µM; in data set [3] it was 181 µM. Besides, the selectivity ratio at 72 h is 291 in data set [4] and 369 in data set [5]. In addition, in data set [6], the “Ratio IC50” value was 0.79.
For the compound `Cc1cc(NCCCCCCNc2cc(C)nc3ncnn23)n2ncnc2n1`, the half-inhibitory concentration (IC50) in the data set on Plasmodium falciparum [1] stood at 11.6 µM; in the data set on Plasmodium falciparum [2], 11.3 µM. Besides, in data set [6], the “Ratio IC50” value is reported as 0.97.
On to `Cc1cc(NCCCCCCNc2ccnc3cc(Cl)ccc23)n2ncnc2n1`, for which the half-inhibitory concentration (IC50) in the data set with Plasmodium falciparum [1] turned out to be 0.3 µM; in the data set on Plasmodium falciparum [2], 0.28 µM; in data set [3], 311 µM. The selectivity ratio at 72 h was 1040 in data set [4] and 1110 in data set [5]. The “Ratio IC50” value in data set [6] is given as 0.93.
As for `Cc1cc(NCCCCCCCCNc2cc(C)nc3ncnn23)n2ncnc2n1`, the results for the IC50 in the data set with Plasmodium falciparum [1] and in the data set with Plasmodium falciparum [2] were 45.8 µM and 49.4 µM, respectively. Further, in data set [6], the “Ratio IC50” value was 1.08.
Consider `Cc1cc(NCCNc2cc(C)nc3ncnn23)n2ncnc2n1`, for which the half-maximal inhibitory concentration (IC50) in the data set on Plasmodium falciparum [1] was determined as 52.2 µM; with Plasmodium falciparum [2] it was 53.8 µM. Also, the “Ratio IC50” value in data set [6] was 1.03.
For `Cc1cc(NCCCCCCCCNc2ccnc3cc(Cl)ccc23)n2ncnc2n1`, the 50% inhibitory concentration (IC50) in the data set on Plasmodium falciparum [1] came to 0.17 µM; with Plasmodium falciparum [2], 0.2 µM; in data set [3] it was 351 µM. For the same compound, the selectivity ratio at 72 h in data set [4] came to 2060; in data set [5], 1750. Moreover, the “Ratio IC50” value in data set [6] is given as 1.18.
`Cc1cc(N2CCN(c3ccnc4cc(Cl)ccc34)CC2)n2ncnc2n1`: the concentration for half-maximal inhibition (IC50) in the data set with Plasmodium falciparum [1] came out at 12.6 µM; in the data set with Plasmodium falciparum [2], 12.9 µM. For the same compound, the “Ratio IC50” value in data set [6] came to 1.02.
Turning to `Cc1cc(NCCNc2ccnc3cc(Cl)ccc23)n2ncnc2n1`, the concentration for half-maximal inhibition (IC50) in the data set on Plasmodium falciparum [1] stood at 9 µM; in the data set on Plasmodium falciparum [2], 10.8 µM. For the same compound, the “Ratio IC50” value in data set [6] is recorded as 1.2.
`Cc1cc(NCCCCNc2cc(C)nc3ncnn23)n2ncnc2n1`: the IC50 is 12.5 µM in the data set on Plasmodium falciparum [1] and 11.8 µM in the data set with Plasmodium falciparum [2]. Also, the “Ratio IC50” value in data set [6] amounted to 0.94.
For the compound `Cc1cc(NCCCCNc2ccnc3cc(Cl)ccc23)n2ncnc2n1`, the IC50 in the data set on Plasmodium falciparum [1] was found to be 0.27 µM; in the data set on Plasmodium falciparum [2] it was 0.42 µM; in data set [3] it was 250 µM. The selectivity ratio at 72 h in data set [4] was found to be 927; in data set [5], 596. For the same compound, the “Ratio IC50” value in data set [6] was 1.56.
For the compound `Cc1cc(NCCCNc2cc(C)nc3ncnn23)n2ncnc2n1`, the 50% inhibitory concentration (IC50) was 47.3 µM in the data set on Plasmodium falciparum [1] and 49.1 µM in the data set on Plasmodium falciparum [2]. In data set [6], the “Ratio IC50” value stood at 1.03.
